Measurements taken from paper PMC3078945 (Clinical cancer research : an official journal of the …, 2011).
Entries after “also recorded” stand apart in the source; their conditions may differ. Read-outs that look alike come from different tables or passages of the source.

Key:
[1] = Safingol plasma pharmacokinetics in the phase I trial; type: in vivo, human; settings: for dose dependence of safingol PK parameters (Cmax, AUC): safingol 60–930 mg/m^2
In short: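 Safingol was an egg-phospholipid/dextrose/lactic acid emulsion diluted to 1 mg/ml in saline and infused IV over 60–120 min at 60–930 mg/m2. […] Assay was HPLC-MS/MS with non-compartmental analysis.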

[2] = test system: sphingosine-1-phophate (S1P) levels; assay: Pharmacodynamics: plasma S1P levels after safingol; type: in vivo, human; settings: for effect on S1P in plasma: across dose cohorts
In short: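 Levels 1 h and 4 h after safingol were normalized to pre-treatment levels, with patients grouped by dose cohort. Values are cohort means with standard error.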

advanced solid tumors = assay: Antitumor activity; type: in vivo, human
[3] = test system: patients with advanced solid tumors; settings: for AST/ALT G2 (number of patients) / Fatigue G4 (number of patients) / Hyponatremia G2 (number of patients) / Hyponatremia G3 (number of patients) / Hyponatremia G4 (number of patients) / Lymphopenia G2 (number of patients) / Lymphopenia G3 (number of patients) / Lymphopenia G4 (number of patients) / Nausea/vomiting G2 (number of patients) / Nausea/vomiting G3 (number of patients): cycle 1
[4] = cohorts 8–10, safingol 750–930 mg/m^2
[5] = safingol + cisplatin, 6 patients
[6] = safingol + cisplatin, 37 patients evaluable
[7] = cohort 1 (safingol 60, cisplatin 75 mg/m^2), N=4
[8] = cohort 2 (safingol 120, cisplatin 75 mg/m^2), N=3
[9] = cohort 3 (safingol 240, cisplatin 75 mg/m^2), N=3
[10] = cohort 4 (safingol 240, cisplatin 60 mg/m^2), N=6
[11] = cohort 5 (safingol 360, cisplatin 60 mg/m^2), N=3

CCCCCCCCCCCCCCC[C@H](O)[C@@H](N)CO [Safingol, (2S,3S)-2-amino-1,3-octadecanediol]
pharmacokinetic interaction of safingol with cisplatin (day 1 vs day 8) ([1]; cohorts 1–7, listed as S): no significant interaction
duration of safingol concentration over 20 µM [1, 4]: < 1 h
time safingol levels of at least 5 µM persist after treatment [1, 4]: at least 4 hours
AUC ([1]; human, plasma, intravenous, Mean day 1 safingol AUC, safingol 600 – 930 mg/m^2): 102 to 110 µM·h
Cmax ([1]; human, plasma, intravenous, Mean day 1 safingol Cmax, safingol 600 – 930 mg/m^2): 23.9 to 26.8 µM
increase in AUC per 100 mg/m^2 increase in safingol dose ([1]; on average): 10 µM·h
increase in Cmax per 100 mg/m^2 increase in safingol dose ([1]; on average): 3 µM
dose dependence of safingol PK parameters (Cmax, AUC) [1]: increased in a linear and dose-proportional manner; also recorded: increased linearly with dose
dose dependence of safingol PK parameters (Cmax, AUC) ([1]; listed as S): linear throughout the dose range
effect on S1P in plasma [2]: dose-dependent decreases; also recorded: significant decreases
effect on S1P in plasma ([2]; listed as S): dose-dependent reduction
time dependence of S1P levels ([2]; safingol 930 mg/m^2, p = 0.001): lower 4 hours post-treatment than at 1 hour post-treatment
decrease of S1P levels relative to pre-treatment ([2]; safingol doses of over 750 mg/m^2, p < 0.001): about half
duration of stable disease (advanced solid tumors; other patient with adrenal cortical cancer): 7.2 m
average duration of stable disease (advanced solid tumors; [5]): 3.3 m
range of duration of stable disease (advanced solid tumors; [5]): 1.8 – 7.2 m
average duration of stable disease (advanced solid tumors; safingol + cisplatin, 6 patients, listed as S): 3.3 months
best response (advanced solid tumors; [6]): stable disease
number of patients with stable disease (advanced solid tumors; [6]): 6
upper limit of the 95% posterior interval of DLT rate ([3]; MTD cohort): 40%
DLT rate for the MTD cohort ([3]; cohort 10, 1/6): 17%
hemolysis ([3]; current study, careful monitoring): no hemolysis was observed in any patient
AST/ALT G2 (number of patients) [3, 7]: 0
Fatigue G4 (number of patients) [3, 7]: 0
Hyponatremia G2 (number of patients) [3, 7]: 0
Hyponatremia G3 (number of patients) [3, 7]: 1
Hyponatremia G4 (number of patients) [3, 7]: 0
Lymphopenia G2 (number of patients) [3, 7]: 0
Lymphopenia G3 (number of patients) [3, 7]: 1
Lymphopenia G4 (number of patients) [3, 7]: 0
Nausea/vomiting G2 (number of patients) [3, 7]: 0
Nausea/vomiting G3 (number of patients) [3, 7]: 0
AST/ALT G2 (number of patients) [3, 8]: 0
Fatigue G4 (number of patients) [3, 8]: 0
Hyponatremia G2 (number of patients) [3, 8]: 0
Hyponatremia G3 (number of patients) [3, 8]: 0
Hyponatremia G4 (number of patients) [3, 8]: 0
Lymphopenia G2 (number of patients) [3, 8]: 0
Lymphopenia G3 (number of patients) [3, 8]: 1
Lymphopenia G4 (number of patients) [3, 8]: 0
Nausea/vomiting G2 (number of patients) [3, 8]: 1
Nausea/vomiting G3 (number of patients) [3, 8]: 0
AST/ALT G2 (number of patients) [3, 9]: 0
Fatigue G4 (number of patients) [3, 9]: 0
Hyponatremia G2 (number of patients) [3, 9]: 0
Hyponatremia G3 (number of patients) [3, 9]: 1
Hyponatremia G4 (number of patients) [3, 9]: 0
Lymphopenia G2 (number of patients) [3, 9]: 0
Lymphopenia G3 (number of patients) [3, 9]: 0
Lymphopenia G4 (number of patients) [3, 9]: 0
Nausea/vomiting G2 (number of patients) [3, 9]: 3
Nausea/vomiting G3 (number of patients) [3, 9]: 0
AST/ALT G2 (number of patients) [3, 10]: 1
Fatigue G4 (number of patients) [3, 10]: 0
Hyponatremia G2 (number of patients) [3, 10]: 0
Hyponatremia G3 (number of patients) [3, 10]: 0
Hyponatremia G4 (number of patients) [3, 10]: 0
Lymphopenia G2 (number of patients) [3, 10]: 0
Lymphopenia G3 (number of patients) [3, 10]: 3
Lymphopenia G4 (number of patients) [3, 10]: 0
Nausea/vomiting G2 (number of patients) [3, 10]: 0
Nausea/vomiting G3 (number of patients) [3, 10]: 0
AST/ALT G2 (number of patients) [3, 11]: 1
Fatigue G4 (number of patients) [3, 11]: 0
Hyponatremia G2 (number of patients) [3, 11]: 0
Hyponatremia G3 (number of patients) [3, 11]: 0
Hyponatremia G4 (number of patients) [3, 11]: 0
Lymphopenia G2 (number of patients) [3, 11]: 0
Lymphopenia G3 (number of patients) [3, 11]: 1
